A selection: hits, their analogues and other compounds. The true share with any hit is near 1.7%.
M5 PAM – positive allosteric modulators of human muscarinic M5 receptor; activation, % at 3 µM; P08912; hit rate 0.3% among 360,000; CHO-K1 hM5, Fluo-8 calcium, ACh EC20 PAM; 0% = ACh EC20, 100% = ACh EC100;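 active = activation above the run cutoff, the mean activation of all test compounds plus 3 SD, cut at about 18% in these data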
Target sequence (P08912 whole entry, looked up): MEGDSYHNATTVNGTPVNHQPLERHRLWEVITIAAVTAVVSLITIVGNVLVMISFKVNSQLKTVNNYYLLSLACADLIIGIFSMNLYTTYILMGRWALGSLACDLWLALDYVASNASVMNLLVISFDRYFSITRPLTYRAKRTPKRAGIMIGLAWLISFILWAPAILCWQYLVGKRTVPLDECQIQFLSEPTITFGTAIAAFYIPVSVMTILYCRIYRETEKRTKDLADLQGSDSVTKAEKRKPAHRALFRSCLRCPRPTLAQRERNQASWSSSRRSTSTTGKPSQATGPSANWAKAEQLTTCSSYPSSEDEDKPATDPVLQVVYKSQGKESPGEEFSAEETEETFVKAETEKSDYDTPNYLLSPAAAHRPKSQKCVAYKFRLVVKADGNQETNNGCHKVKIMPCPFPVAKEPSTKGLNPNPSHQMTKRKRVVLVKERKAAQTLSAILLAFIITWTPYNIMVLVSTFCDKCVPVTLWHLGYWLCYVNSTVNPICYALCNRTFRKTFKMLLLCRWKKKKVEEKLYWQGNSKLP
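Probe or stimulus: acetylcholine, EC20 level; Assay system: human M5 receptor in CHO-K1 cells; Schedule: compound preincubation 140 s before EC20 acetylcholine addition; Technique: intracellular calcium via Fluo-8 fluorescence; Dosing: single-point, 3 µM nominal; Read-out basis: percent activation from peak-over-basal fluorescence ratio, scaled EC20-to-EC100 acetylcholine; Repeats: one well per compound, no replicates.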
M1 ag parental – counter-screen for M1 agonists: effect in parental CHO-K1 cells; activation, % at 3 µM; hit rate 0.48% among 360,000; Fluo-8 calcium fluorescence; scaled to maximal ATP response, vehicle zero; in the data active = activation above about 15%;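 note: untransfected CHO-K1 host cells lacking M1 receptor as counterscreen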
CHRM5 antagonist – antagonists of human muscarinic M5 receptor (CHRM5); hit rate 0.59% among 360,000; inhibition, % at 3 µM; CHO-hM5 cells, Fluo-8 calcium fluorescence, ACh EC80; P08912;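 active = inhibition above a per-plate cutoff, the mean of that plate's test compounds plus 3 SD, cut at about 27% in these data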;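 note: 0% = acetylcholine EC80 with DMSO and 100% = DMSO without agonist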
CHO-K1 Ca antag – nonselective inhibitor or artifact in parental CHO-K1 cells | AID 602250 | ATP-induced calcium, Fluo-8 fluorescence | inhibition, % at 3 µM | hit rate 0.6% among 360,000;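 active = inhibition above a per-plate cutoff, the plate's mean sample inhibition plus 3 SD, cut at about 24% in these data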;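 note: 0% = DMSO plus EC80 ATP and 100% = DMSO alone without ATP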
CHRM5 agonist – CHRM5 agonism in calcium assay. P08912. CHO-K1 hM5 cells, Fluo-8 calcium fluorescence; 0% DMSO wells, 100% maximal acetylcholine response. activation, % at 3 µM. hit rate 0.19% among 360,000. AID 624037;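 active = activation above the run's mean over test compounds plus 3 SD, cut at about 23% in these data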;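 note: signal is peak over basal fluorescence ratio across the kinetic read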
M1 PAM parental – counter-screen for M1 PAMs: effect in parental CHO-K1 cells; activation, % at 3 µM; hit rate 0.02% among 360,000; ATP EC20, Fluo-8 calcium fluorescence; 0% at ATP EC20, 100% at ATP max; AID 602247;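 active = activation above the run cutoff, the mean activation of all test compounds plus 3 SD, cut at about 40% in these data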;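 note: peak over basal fluorescence ratio in a 140 s read after ATP addition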
* hit, by the source's call.

SMILES	M5 PAM	M1 ag parental	CHRM5 antagonist	CHO-K1 Ca antag	CHRM5 agonist	M1 PAM parental
CCN1CCN(S(=O)(=O)c2cc(OCC(=O)NC3CCCCC3)c(C)cc2Cl)CC1	-16.1	1.3	19.4	26.7*	-0.9	-6.0
Clc1cccc2sc(-c3nnc(-c4ccccc4)o3)c(Cl)c12	-2.9	-0.5	-0.2	25.6*	0.9	-7.4
N/C(Cc1ccc(Cl)cc1)=N\OC(=O)c1ccccc1	4.3	0.6	-0.4	-7.1	-5.0	19.0
Cc1ccc(-c2nn(-c3ccccc3)cc2C(=O)Nc2ccc(C)c(S(=O)(=O)N3CCOCC3)c2)cc1	-5.4	0.5	-3.6	24.5*	-1.4	-13.6
Cc1cccn2c(CNCC3OCCc4ccccc43)c(C(=O)N3CCCCC3)nc12 (stereo unspecified)	-8.9	3.3	6.7	-1.1	3.8	15.7
NC(=O)C1=C(c2ccccc2)c2ccccc2C1=O	-1.2	2.4	17.2	27.5*	-1.8	-18.4
O=C(C[n+]1cc(-c2ccc(Cl)cc2)n2c1CCCCC2)c1ccccc1	-8.0	0.0	2.9	-0.1	-14.0	-14.8
CC1=NNC(=O)/C1=C\c1cn(-c2ccccc2)nc1-c1ccc(F)cc1	-4.4	2.7	49.6*	4.9	20.9	5.4
NC(=O)c1ccsc1NC(=O)COC(=O)COc1ccccc1F	-8.7	10.4	8.9	-7.3	9.3	9.8
CCCCNc1cc(C)nc(NCc2ccccc2)n1	-21.0	9.5	32.7*	25.9*	7.1	-0.4
OCCN1CCN(c2ncnc3c2ncn3[C@H]2CN(Cc3cccnc3)C[C@@H](CO)O2)CC1	-5.6	-0.1	10.9	26.9*	-0.5	-10.8
COc1ccc(OC)c(NS(=O)(=O)c2ccc(N3CCCC3=O)cc2)c1	-6.3	3.4	1.2	3.1	-4.0	25.2
FC(F)(F)c1cc(-c2ccccc2)nc(N2CCCCCC2)n1	-0.1	0.2	-0.1	-13.4	-0.6	13.7
Fc1ccc(-[n+]2nc(Nc3ccccc3)sc2-c2c3ccccc3cc3ccccc23)cc1	-19.8	2.6	39.0*	-6.6	35.9*	15.1
Cc1ccc(C2=C(O)c3ccccc3C(=O)C2=O)cc1	3.0	-0.6	-1.0	-5.3	-1.8	-5.1
O=C(NCCc1ccccc1)C1CCCN1S(=O)(=O)c1cccc2nsnc12 (stereo unspecified)	0.8	3.2	-5.9	-21.9	0.8	14.7
COCCNc1nc2c(-c3cccc(C(F)(F)F)c3)nnn2c2ccccc12	-5.2	0.9	-3.4	-17.5	-3.3	-17.4
NC(=O)c1ccsc1NC(=O)COC(=O)CCCOc1ccccc1	-19.3	13.6	10.9	17.4	7.8	-2.7
O=C(Nc1nc(COc2ccccc2)cs1)C12CC3CC(CC(C3)C1)C2	-0.2	-0.4	-11.4	-7.6	-5.6	14.6
Cn1c(SCC(O)c2ccccc2)nnc1-c1ccc2ccccc2c1 (stereo unspecified)	-1.4	2.4	9.8	-9.0	-4.3	17.1
NS(=O)(=O)c1ccc(CCNC(=O)C(=O)NCC2OCCN2C(=O)c2ccc3c(c2)OCO3)cc1 (stereo unspecified)	0.4	-0.3	-0.9	28.8*	-1.5	-13.6
CCCCN(C(=O)Cc1ccc2c(c1)OCCO2)c1c(N)n(CCC)c(=O)[nH]c1=O	-6.0	-0.4	3.8	-6.5	0.7	9.4
CCc1cccc(CC)c1NC(=O)COC(=O)Cc1ccsc1	-3.7	-0.2	2.9	3.5	0.7	22.4
Nc1c(C(=O)NCc2ccc3c(c2)OCO3)nnn1CC(=O)Nc1ccc(Br)cc1	2.3	1.1	8.3	-1.9	-0.2	11.2
O=C(NCC(c1cccs1)N1CCOCC1)c1ccccc1NS(=O)(=O)c1cccc([N+](=O)[O-])c1 (stereo unspecified)	-0.7	7.6	0.3	-14.4	3.7	18.1
SMILES	M5 PAM	M1 ag parental	CHRM5 antagonist	CHO-K1 Ca antag	CHRM5 agonist	M1 PAM parental
Cc1ccc(-c2cc(NC=O)c3ncc(-c4cccc(C(=O)N(C)C)c4)n3c2)cc1	-5.8	1.3	5.8	-2.0	0.3	4.5
CCCCCCCn1c(=O)c(C(=O)OC)c(N)c2ccccc21	-28.2	22.8*	6.5	4.4	9.6	-7.9
c1ccc2c(c1)OCC(CNc1ncnc3sccc13)O2 (stereo unspecified)	-17.1	12.9	35.3*	30.7*	6.2	3.4
N#Cc1ccc(S(=O)(=O)N2CCC(N3CCCCC3)CC2)cc1	3.1	0.4	-0.2	-6.4	-3.3	8.1
Cc1ccc(S(=O)(=O)Nc2c3ccccc3nc(=O)n2-c2ccccc2)cc1	-2.9	1.2	-5.5	26.0*	0.2	-7.1
COc1ccc2cc(C#N)c(SCC(=O)NNC(=O)Cc3ccccc3)nc2c1	-10.4	0.2	11.1	-2.4	3.5	15.2
O=C1CN(C(=O)COC(=O)CCC(=O)c2ccc(Cl)cc2)c2ccccc2N1	-0.4	3.8	12.1	-6.0	4.4	12.1
O=C(NNC(=O)C1CC(=O)N(c2ccc3c(c2)OCCO3)C1)c1ccc(F)cc1 (stereo unspecified)	2.7	-0.2	4.8	27.1*	2.0	-35.6
O=C(NCc1cccc(C(F)(F)F)c1)c1cccc2c1C(=O)c1ccc(N3CCC(Cc4ccccc4)CC3)cc1S2(=O)=O	0.4	2.4	12.6	-18.2	11.6	16.1
O=C(CCCCCN1C(=O)CCC1=O)Nc1ccc(Cl)c(C(F)(F)F)c1	-25.4	17.0*	13.6	-32.5	8.7	10.8
CCN(CC)CCOCCOC(=O)C1(c2ccccc2)CCCC1	-19.2	0.5	95.8*	2.4	-1.1	2.1
CN(CC(=O)Nc1ccc(F)cc1)C(=O)CSc1ccc2c(c1)OCCO2	1.8	0.4	-7.3	-6.8	2.4	8.5
Cc1cc(C(=O)NN=C2CCCC2)c2ccccc2n1	1.6	-0.2	-6.2	12.0	-3.7	6.4
CC(C)(C)OC(=O)NCCCCCc1cn([C@@H](CO)C(=O)NCCCCCCCCCCC(=O)N2CCN(C(=O)OC(C)(C)C)CC2)nn1	-39.6	18.5*	38.2*	23.5	1.4	-14.3
Cc1ccc(N2C(=O)CC(NNc3nc4ccccc4s3)C2=O)cc1 (stereo unspecified)	2.8	16.7*	-2.1	10.9	1.0	15.3
Cc1cc(Nc2ccc(Br)cc2F)n2nc(C)nc2n1	3.2	-0.5	-3.6	1.0	-3.2	41.0*
COc1ccc(C(C(=O)NC2CCCC2)N(C(=O)c2ccoc2C)c2ccccc2)cc1 (stereo unspecified)	-6.8	1.7	16.0	-6.8	0.8	1.4
COc1ccc(O)c(C(=O)c2coc(=N)c(C(=O)Nc3ccc(SC(F)F)cc3)c2)c1	-33.2	16.8*	28.0*	9.2	7.8	-4.8
COC(=O)Nc1ccc(S(=O)(=O)N2CCCC(C(=O)N3CC(C)OC(C)C3)C2)cc1 (stereo unspecified)	4.3	15.5*	1.3	1.0	-1.0	13.3
Cc1c(C(=O)Nc2ccc3c(c2)OCCO3)sc2nc(-c3ccccc3)cn12	-24.6	15.0	28.4*	9.1	6.3	-10.1
COc1ccc(S(=O)(=O)NCCc2c[nH]c3ccc(C)cc23)cc1	1.6	-0.2	0.8	4.9	4.3	-3.5
O=C(N/C(=C/c1cccc([N+](=O)[O-])c1)C(=O)N1CCCCC1)c1ccco1	-9.8	0.9	32.1*	4.8	-2.9	2.6
COc1cccc(CN(C)C(=O)CNC(=O)c2sc3ccccc3c2Cl)c1OC	-1.7	3.6	12.4	-4.7	-0.5	-5.2

Assay outcomes (PubChem)
